The record followed here is ChEMBL document CHEMBL1158989, “Synthesis and evaluation of hydroxylated flavones and related compounds as potential inhibitors of the protein-tyrosine kinase p56lck” (J Nat Prod, 1991).

The term IC50 denotes the concentration needed to halve the response being measured.

The assay is described as follows: Inhibition of bovine thymus p56LCK-catalyzed phosphorylation of angiotensin 1 by SDS-PAGE. Also noted: species or system Bos taurus. A digest of the protocol:
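p56lck partially purified from bovine thymus (DEAE-cellulose, heparin-agarose, butyl-agarose chromatography). Substrate angiotensin I 1.2 mM with [γ-32P]ATP 50 μM. Reactions held 8% DMSO as inhibitor carrier; DMSO-only controls. Inhibitors tested at seven concentrations, 0.8 to 800 μg/ml. IC50 read graphically as half-maximal inhibition relative to DMSO controls.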

In brackets after ≈: the same amount, converted by molar mass. Bounds are passed on as bounds.

`O=c1cc(-c2cccc(O)c2)oc2c(O)c(O)ccc12` yielded an IC50 of 48 µg/mL (≈ 178 µM). In turn, `O=c1cc(-c2cccc(O)c2)oc2cc(O)ccc12` showed an IC50 of 10 µg/mL (≈ 39.3 µM). As to `O=c1cc(-c2ccc(O)cc2)oc2cc(O)ccc12`, the IC50 turned out to be 43 µg/mL (≈ 169 µM). For `O=c1cc(-c2ccc(O)cc2)oc2ccccc12`, the IC50 came out at 120 µg/mL (≈ 504 µM).

`COc1cc(-c2cc(=O)c3ccccc3o2)cc(OC)c1O` registered an IC50 of 7.7 µg/mL (≈ 25.8 µM). In the case of `COc1cc(-c2cc(=O)c3ccc(O)c(O)c3o2)cc(OC)c1OC` it was 136 µg/mL (≈ 395 µM); in that of `CC(C)(C)[Si](C)(C)Oc1ccc(-c2cc(=O)c3cc(O)ccc3o2)cc1`, 44 µg/mL (≈ 119 µM); in that of `CC(C)(C)[Si](C)(C)Oc1ccc(-c2cc(=O)c3ccc(O)cc3o2)cc1`, 360 µg/mL (≈ 977 µM). Molecule `O=c1cc(-c2ccc(O)cc2)oc2cccc(O)c12` came in with an IC50 of 4 µg/mL (≈ 15.7 µM). In the case of `O=c1cc(-c2ccc(O)cc2)oc2ccc(O)cc12` it was 30 µg/mL (≈ 118 µM). Regarding `O=c1cc(-c2ccc(OCc3ccccc3)cc2)oc2cccc(O)c12`, the IC50 is more than 800 µg/mL.

Turning to `O=c1cc(-c2ccc(OCc3ccccc3)cc2)oc2cc(O)ccc12`, the IC50 was 664 µg/mL (≈ 1930 µM). Turning to `COc1cc(-c2cc(=O)c3ccc(O)cc3o2)cc(OC)c1OC`, the IC50 was more than 800 µg/mL.

`COc1cc(-c2cc(=O)c3ccc(O)cc3o2)cc(OC)c1O[Si](C)(C)C(C)(C)C` displayed an IC50 of 656 µg/mL (≈ 1530 µM).

Regarding `COc1cc(-c2cc(=O)c3cc(O)ccc3o2)cc(OC)c1O`, the IC50 stood at 41 µg/mL (≈ 130 µM). In turn, `COc1cc(-c2cc(=O)c3ccc(O)cc3o2)cc(OC)c1O` returned an IC50 of 400 µg/mL (≈ 1270 µM). With `COc1ccc2oc(-c3cc(OC)c(OC)c(OC)c3)cc(=O)c2c1`, the IC50 was more than 800 µg/mL.

`COc1cc(-c2cc(=O)c3ccc(OC(C)=O)cc3o2)cc(OC)c1O` displayed an IC50 of more than 800 µg/mL.

Turning to `COc1cc(-c2cc(=O)c3ccc(OC(C)=O)c(OC(C)=O)c3o2)cc(OC)c1O[Si](C)(C)C(C)(C)C`, the IC50 is more than 800 µg/mL. With `COc1cc(-c2cc(=O)c3cc(O)ccc3o2)cc(OC)c1O[Si](C)(C)C(C)(C)C`, the IC50 turned out to be 160 µg/mL (≈ 373 µM).

`O=c1cc(-c2cccc(O)c2)oc2ccc(O)cc12` yielded an IC50 of 4 µg/mL (≈ 15.7 µM).

`COc1cc(-c2cc(=O)c3ccc(OC(C)=O)cc3o2)cc(OC)c1O[Si](C)(C)C(C)(C)C` came in with a half-inhibitory concentration (IC50) of more than 800 µg/mL. Take `COc1cc(-c2cc(=O)c3ccc(O)c(O)c3o2)cc(OC)c1O[Si](C)(C)C(C)(C)C`: the IC50 amounted to 40 µg/mL (≈ 90 µM). Then `O=c1cc(-c2cccc(O)c2)oc2cccc(O)c12`, with 80 µg/mL (≈ 315 µM); and `COc1cc(-c2cc(=O)c3cc(O)ccc3o2)cc(OC)c1OC`, with 20 µg/mL (≈ 60.9 µM). For `COc1ccc2c(=O)cc(-c3cc(OC)c(OC)c(OC)c3)oc2c1`, the IC50 is more than 800 µg/mL. Then `O=c1c(O)c(-c2cc(O)cc(O)c2)oc2cc(O)cc(O)c12`, with 30 µg/mL (≈ 99.3 µM); and `O=c1cc(-c2ccccc2)oc2c(O)c(O)ccc12` [7,8-DIHYDROXYFLAVONE], with 80 µg/mL (≈ 315 µM); and `O=c1cc(-c2ccccc2)oc2cc(O)ccc12` [7-HYDROXYFLAVONE], with 80 µg/mL (≈ 336 µM). As for `O=c1cc(-c2ccc(O)cc2)oc2cc(O)cc(O)c12` [APIGENIN], the IC50 turned out to be 4 µg/mL (≈ 14.8 µM).

`O=c1cc(-c2ccccc2)oc2cc(O)cc(O)c12` [CHRYSIN] came in with an IC50 of 5 µg/mL (≈ 19.7 µM). As to `O=c1c(O)c(-c2ccc(O)c(O)c2)oc2cc(O)ccc12` [FISETIN], the IC50 was 4 µg/mL (≈ 14 µM). In the case of `O=c1c(O)c(-c2ccccc2)oc2cc(O)cc(O)c12` [GALANGIN] it was 80 µg/mL (≈ 296 µM); in that of `COc1cc(O)c2c(=O)cc(-c3ccc(O)cc3)oc2c1` [GENKWANIN], 80 µg/mL (≈ 281 µM).

Molecule `O=c1cc(-c2ccc(O)c(O)c2)oc2cc(O)cc(O)c12` [LUTEOLIN] had an IC50 of 10 µg/mL (≈ 34.9 µM).

`O=c1c(O)c(-c2ccc(O)c(O)c2)oc2cc(O)cc(O)c12` [QUERCETIN] showed an IC50 of 4 µg/mL (≈ 13.2 µM). In the case of `COc1cc(-c2oc3cc(O)cc(O)c3c(=O)c2O)cc(OC)c1O` [SYRINGETIN] it was 24 µg/mL (≈ 69.3 µM).
